# Source: PubChem (several laboratories)
# The list is not random: actives were taken first. Their share in the collection is about 2.6%.
# MC4R ag barr: human MC4R agonism via beta-arrestin | U2OS MC4R beta-arrestin complementation, luminescence; percent of melanotan II response, DMSO zero | activation, % at 8.9 µM | 360,000 compounds, 0.98% hits | AID 540308 | P32245;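 active = activation above a per-plate cutoff, the mean activation of sample wells on that plate plus 3 SD, cut at about 8% in these data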
# Target sequence (P32245 whole entry, looked up): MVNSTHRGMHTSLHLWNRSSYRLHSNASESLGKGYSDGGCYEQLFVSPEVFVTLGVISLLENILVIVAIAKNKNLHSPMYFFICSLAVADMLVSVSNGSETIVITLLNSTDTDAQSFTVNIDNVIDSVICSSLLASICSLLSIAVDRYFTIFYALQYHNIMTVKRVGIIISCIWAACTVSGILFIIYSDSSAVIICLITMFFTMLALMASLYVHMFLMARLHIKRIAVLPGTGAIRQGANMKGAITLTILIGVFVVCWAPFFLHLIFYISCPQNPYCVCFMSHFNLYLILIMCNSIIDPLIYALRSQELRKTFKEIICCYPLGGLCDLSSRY
# T cell modulator: modulates CD8 T cell binding to vesicles | 2C CD8+ T cell-vesicle binding, flow cytometry; stronger effect = lower value | response (vesicle binding), % at 7 µM | 330,000 compounds, 0.068% hits;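 active = response, share of CD8 T cells binding vesicles, and their 90th percentile fluorescence all below set limits, cut at about 80% in these data, passing the limit was not always enough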;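 note: values below 100% mean blocked vesicle binding to the CD8+ T cells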
#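 incubation = binding step 1.5 h, 37 °C, antibody labelling 20 min, ice | test system = 2C mouse CD8+ T cells | read-out basis = percent CD8+ FL2 mean versus row control | controls = Peptide-free naked vesicles (low) and QL9 vesicles with 0.7% DMSO vehicle (high) | detection = flow cytometry of vesicle-bound cells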
# Granule exo inh: lytic granule exocytosis inhibition; TALL-104 LAMP-1 surface exposure, flow cytometry; cells stimulated with thapsigargin and PMA; inhibition, % at 10 µM; 360,000 compounds, 0.66% hits;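 active = inhibition above about 55%, limit read from the data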
# EP2 modulator: modulators of human EP2 prostaglandin E2 receptor; induction, % at 25 µM; EP2-expressing cells, cAMP HTRF FRET, PGE2 co-stimulation; P43116; 260,000 compounds, 0.83% hits;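 active = compounds whose cAMP rise, as percent of the full-agonist control response, exceeds 60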;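 note: rat C6 glioma line stably carrying human EP2 under a CMV promoter; the protocol text gives 20 µM as final concentration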
# Target sequence (P43116 whole entry, looked up): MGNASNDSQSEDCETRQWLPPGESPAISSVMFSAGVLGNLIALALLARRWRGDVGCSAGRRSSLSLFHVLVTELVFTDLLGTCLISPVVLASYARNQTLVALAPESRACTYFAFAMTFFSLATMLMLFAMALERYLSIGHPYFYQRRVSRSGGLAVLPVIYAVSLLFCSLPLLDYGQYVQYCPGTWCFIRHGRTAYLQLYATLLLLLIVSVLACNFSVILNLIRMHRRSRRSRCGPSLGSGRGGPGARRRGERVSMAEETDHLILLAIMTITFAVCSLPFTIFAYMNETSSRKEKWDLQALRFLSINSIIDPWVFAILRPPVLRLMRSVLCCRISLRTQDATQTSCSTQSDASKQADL
# EP2 antag: blocks the human prostaglandin E2 receptor EP2 | P43116 | C6 glioma cells expressing human EP2, cAMP TR-FRET; cells stimulated with saturating PGE2 | inhibition, % at 25 µM | 260,000 compounds, 0.52% hits | AID 1422;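 active = percent inhibition above 40 after rounding to a whole number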;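 note: rat C6 glioma host cells with rolipram phosphodiesterase inhibitor present; the protocol text gives 20 µM as final concentration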
# MC4R antag cAMP: human MC4R antagonism in cAMP assay. inhibition, % at 6.5 µM. AID 540295. 360,000 compounds, 0.48% hits. MC4R-expressing cells, MTII-stimulated cAMP, LANCE TR-FRET;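 active = inhibition above its plate's cutoff, the mean of tested wells on that plate plus 3 SD, cut at about 29% in these data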
#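 System – human MC4R-expressing U2OS cells · Also added – Melanotan II · Dosing – one concentration, 6.5 µM nominal · Timing – 30-min compound, 1-h challenge, 1-h detection, room temperature · Measured by – Eu-cAMP/anti-cAMP TR-FRET, emission 671 nm · Replicates – singlicate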
# MC4R barr conf: human MC4R beta-arrestin agonism confirmation; shares compounds with MC4R ag barr; U2OS MC4R beta-arrestin recruitment, luminescence; scaled DMSO 0%, Melanotan II 100%; activation, % at 8.9 µM; 2,400 compounds, 31% hits; AID 602192;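 active = mean activation across replicates above the hit cutoff set in the earlier primary screen, cut at about 8% in these data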
# MOR-DOR barr ag: activates mu-delta opioid heterodimer, MC4R agonist counter-screen; shares compounds with MC4R ag barr; U2OS PathHunter beta-arrestin, beta-gal luminescence; percent of deltorphin B response, DMSO zero; activation, % at 9.2 µM; 2,400 compounds, 5.8% hits;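 active = mean activation across replicates exceeds the hit threshold derived in the earlier primary screen, cut at about 18% in these data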
# Numbers stand for hits; – = inactive; · = not tested or not shown; ! = not confirmed by another sample.
SMILES,MC4R ag barr,T cell modulator,Granule exo inh,EP2 modulator,EP2 antag,MC4R antag cAMP,MC4R barr conf,MOR-DOR barr ag
C=CCn1c2cc(C)oc2c2cnn(CC(=O)N(Cc3ccccn3)C3CC3)c(=O)c21,·,·,·,–,·,·,·,·
CCOc1ccc2nc(NC(=O)c3cccc(-c4cc5ccccc5oc4=O)c3)sc2c1,23.9,–,–,–,–,–,13.3,–
O=C(COC(=O)/C=C/c1ccc([N+](=O)[O-])cc1)NC(c1ccccc1)c1ccccc1,12,–,–,–,–,–,–,–
O=C(Nc1ccccc1Oc1ccccc1)c1cc([N+](=O)[O-])ccc1Cl,14,–,–,–,–,–,–,–
CN1CCN(CCCNC(=O)c2ccc(/C=C3/Sc4ccccc4N(Cc4cccc(Cl)c4)C3=O)cc2)CC1,10.1,·,75.4,–,–,–,16.1,–
CCOC(=O)c1[nH]c2cc(OC)c(OC)cc2c1NC(=O)c1ccc2c(c1)OCO2,26.2,–,–,–,–,–,–,–
CC1(C)Cc2c(C#N)c(N)sc(=S)c2CO1,–,–,–,–,–,–,·,·
COc1ccc(-c2csc3nc(C)nc(N4CCCCC4)c23)cc1OC,9.6,–,–,–,–,–,–,–
COc1cc(OC)cc(C(=O)NCC(=O)Nc2ccc(-c3ccccc3)cc2)c1,–,–,–,·,·,–,·,·
N#Cc1ccccc1NC(=O)c1ccc(-c2ccccc2Cl)o1,22,–,–,–,–,–,–,–
COc1ccc(-c2cc(C(=O)Nc3cnn(Cc4ccccc4C)c3)no2)cc1OC,12,–,–,–,–,–,–,–
O=c1[nH]c(SCCOc2cccc3ccccc23)nc2ccccc12,10,–,–,–,–,–,–,–
COc1ccccc1CCNC(=O)C1CCN(c2nnc(C)c3c(C)n(-c4ccc(C)cc4)nc23)CC1,10.3,–,–,·,·,–,–,–
COC1=C(Nc2ccccc2OC)C(=O)c2ccccc2C1=O,–,–,–,–,–,–,·,·
O=C(Nc1nnc(CCc2ccccc2)s1)c1ccc(F)cc1,–,–,–,·,·,–,·,·
CCN(C(=O)COC(=O)CCC(=O)c1ccc(Cl)cc1)c1c(N)n(Cc2ccccc2)c(=O)[nH]c1=O,–,·,–,·,·,–,·,·
Cc1ccccc1Cn1ccc(NC(=O)c2nn(C)cc2[N+](=O)[O-])n1,–,–,–,–,–,–,·,·
Cc1cccc(C)c1N1C(=O)c2cccc([N+](=O)[O-])c2C1=O,–,–,–,–,–,–,·,·
CN(Cc1ccccc1)C(=O)c1nc2ccccn2c1CNCCn1cccn1,–,–,–,–,–,–,·,·
COc1ccccc1NC(=O)CCC(=O)Nc1cc(OC)c(NC(=O)c2cccs2)cc1OC,–,–,–,·,·,–,·,·
CCOc1ccc(Cn2c3ccc(OC)cc3c3nc4ccccc4nc32)cc1OC,27.7,–,–,–,–,–,25.6,–
CNS(=O)(=O)c1cc(Cl)ccc1Sc1ccccc1C(=O)O,–,–,–,–,–,–,·,·
O=C(Nc1cccc([N+](=O)[O-])c1)c1ccc(-c2ccccc2)cc1,39,–,–,–,–,–,–,25
Cc1[nH]c(=O)c(C#N)cc1-c1ccccc1,–,–,–,–,–,–,·,·
Cc1ccccc1/C=N/NC(=O)c1sccc1C,–,–,–,–,–,–,·,·
SMILES,MC4R ag barr,T cell modulator,Granule exo inh,EP2 modulator,EP2 antag,MC4R antag cAMP,MC4R barr conf,MOR-DOR barr ag
COc1cc2c(cc1OC)/C(=C/C#N)NC(C)(C)C2,–,–,–,–,–,–,·,·
C=CCC[C@@H](Cc1ccc(F)cc1)C(=O)OC[C@@H](Cc1c[nH]c2ccccc12)NC(=O)[C@H](CC=C)CC(=O)N[C@H](CO)Cc1ccccc1,10,–,–,·,·,–,–,–
Cc1ccc(NC(=O)c2ccc(N/N=C/c3cccc(O)c3)c([N+](=O)[O-])c2)cc1,9.9,–,–,–,–,–,–,–
O=C(O)c1cccc(-c2ccc(/C=N/Nc3ccc([N+](=O)[O-])cc3)o2)c1,–,–,–,–,–,–,·,·
O=C(CCCOc1ccc(Cl)cc1Cl)N/N=C/c1ccc(Cl)cc1,9.8,–,–,–,–,–,–,–
Oc1cccc(C(=S)N2CCC(Cc3ccccc3)CC2)c1,10.4,–,–,·,·,–,–,–
O=c1[nH]c(Cn2nnc(-c3ccccc3)n2)nc2scc(-c3ccccc3)c12,11.8,–,–,–,–,–,–,–
O=C(Oc1ccccc1/C=C\C(=O)c1cc2ccccc2o1)c1cccc(F)c1,–,–,–,–,–,–,·,·
O=S(=O)(NCc1c(Cl)cccc1Oc1ccccc1)c1ccccc1,–,–,–,–,–,–,·,·
COc1ccc(NC(=S)N(CCO)Cc2cc3c(C)cc(C)cc3[nH]c2=O)cc1,–,–,–,–,–,–,·,·
NC1=NC(=O)/C(=C/c2c(OS(=O)(=O)c3ccc(Cl)cc3)ccc3ccccc23)S1,9.6,–,–,–,–,–,–,–
Cc1c(C(=O)Nc2cccc([N+](=O)[O-])c2)csc1-c1ccccc1,14,–,–,–,·,–,–,–
CN(Cc1nc(-c2cccs2)no1)CC1(N2CCOCC2)CCCCC1,–,–,–,–,–,–,·,·
C=C(C)c1cccc(C(C)(C)NC(=O)NCc2ccc(OC)c(OC)c2)c1,–,–,–,–,–,–,·,·
O=C(COc1ccc2ccccc2c1)Nc1nc2ccccc2[nH]1,10.5,–,–,–,–,–,–,–
CN(C)S(=O)(=O)n1cc(/C=C(\NC(=O)c2ccccc2Cl)C(=O)N2CCOCC2)c2ccccc21,–,–,–,·,·,–,·,·
CCc1cc2c(=O)[nH]c(CC(N)=O)nc2s1,–,–,–,–,–,–,·,·
COc1ccc(-c2cc3ccccc3oc2=O)cc1NC(=O)c1ccc(Br)o1,13,–,–,–,–,–,–,–
CC(C)NS(=O)(=O)c1ccc(OCC(=O)Nc2cccc3ccccc23)cc1,–,–,–,–,–,–,·,·
COc1cc2c(cc1OC)-c1cc(N3CCc4ccccc43)nc(=O)n1CC2,–,–,–,–,–,–,·,·
Cc1ccc(C(C)C)c(OCC(=O)NNCC(=O)Nc2cccc(F)c2)c1,14,–,–,·,·,–,10,–
CC1CCC(C(C)C)C(OC(=O)Cn2c(-c3ccc(Br)cc3)[n+](C)c3ccccc32)C1 (stereo not drawn),11.8,–,–,–,–,–,13.3!,–
